Reference: article PMC6989153 (Molecular pharmaceutics, 2019)
Where two headings read alike, the source gives them in different places.

Legend:
MDA-MB-231 breast cancer [1] = conditions: post-injection, tumor-bearing mice; cited from earlier work
[2] = biological target: fatty acid-free human serum albumin (HSA) (Homo sapiens, UniProt P02768); experiment: Equilibrium dialysis; assay type: binding; conditions: PBS, 37°C
Procedure, shortened: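 Fatty acid-free HSA was dissolved in PBS and loaded into a rapid equilibrium dialysis chamber, with PBS in the collection well. The device was shaken at 37°C, and small aliquots were drawn from the collection well over time. Concentration was measured by UV absorbance, or by gamma counting for radioiodinated compound.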

Log D determination = assay type: physicochemical; conditions: octanol/water, pH 7.4
Procedure, shortened: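 Test compound (radioiodinated, or fluorescent) was added to octanol and equilibrated overnight. An equal volume of distilled water at pH 7.4 was added, and the mixture was rotated at room temperature, protected from light, for 48 h. The phases were separated, and relative concentrations were measured by gamma counting (radioiodinated compound) or by fluorescence plate reader (fluorescent analogs).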

Albumin [3] = biological target: T1, Albumin (Homo sapiens, UniProt P02768); experiment: Native gel electrophoresis of APC analogs in human plasma, albumin band; assay type: in vitro ADME; conditions: for Albumin (signal in band on native gel): incubated 4 hrs at 37°C, means ± SEM; for albumin binding: native gel analysis
T1 sequence (P02768 25-609): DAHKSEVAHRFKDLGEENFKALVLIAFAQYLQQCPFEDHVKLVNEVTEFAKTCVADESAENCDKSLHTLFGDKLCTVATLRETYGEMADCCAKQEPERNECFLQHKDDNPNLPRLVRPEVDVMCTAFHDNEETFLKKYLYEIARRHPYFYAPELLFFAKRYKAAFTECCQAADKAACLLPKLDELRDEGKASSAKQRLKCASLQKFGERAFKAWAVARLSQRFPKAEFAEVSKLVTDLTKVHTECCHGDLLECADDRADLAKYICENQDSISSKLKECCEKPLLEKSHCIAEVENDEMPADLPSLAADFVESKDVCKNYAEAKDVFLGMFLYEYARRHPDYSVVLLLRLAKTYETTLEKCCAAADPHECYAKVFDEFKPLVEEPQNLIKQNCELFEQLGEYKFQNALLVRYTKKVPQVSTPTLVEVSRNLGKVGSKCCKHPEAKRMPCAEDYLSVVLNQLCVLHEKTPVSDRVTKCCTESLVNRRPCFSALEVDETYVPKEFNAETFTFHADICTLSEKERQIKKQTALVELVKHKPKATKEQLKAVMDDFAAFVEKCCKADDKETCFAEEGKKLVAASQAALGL
Procedure, shortened: (§1)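 Fresh, unfrozen human plasma was incubated with test compound (100nM) with shaking for 4 h at 37°C. Samples in sample buffer were run on non-denaturing Tris-glycine gels at a common voltage and duration. Band position and intensity were read by fluorescence imaging or by radioactivity scanning, followed by Coomassie staining. Standards were mouse albumin, human LDL, human HDL, gamma-globulins, alpha1-acid glycoprotein and fatty acid-free HSA.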

HDL = experiment: Native gel electrophoresis of APC analogs in human plasma, HDL band; assay type: in vitro ADME; conditions: incubated 4 hrs at 37°C, means ± SEM
Procedure, shortened: as §1

LDL = experiment: Native gel electrophoresis of APC analogs in human plasma, LDL band; assay type: in vitro ADME; conditions: incubated 4 hrs at 37°C, means ± SEM
Procedure, shortened: as §1

[4] = assay type: in vivo, nude athymic mice; conditions: for MRT (mean residence time): n=6
Procedure, shortened: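 Naive athymic nude mice (20–26 g) on standard chow received test compound by tail-vein injection: fluorescent analogs at 2.6μmol/kg, radioiodinated dose normalized to mass and body weight. Pre-dose blood was taken for background. Serial 10μL maxillary-puncture samples were collected into EDTA (n=6), and levels were read by fluorescence or gamma counting. Non-compartmental analysis gave clearance, AUC, AUMC and mean residence time, normalized to starting dose.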

lipoprotein fraction = assay type: in vitro ADME; conditions: human plasma
Procedure, shortened: (§2)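 Fresh, unfrozen human plasma was incubated with test compound plus varying intralipid (20% soybean oil, 1.2% egg yolk phospholipids, 2.25% glycerin emulsion), up to 20% v/v. Plasma partitioning runs were shaken for 4 h at 37°C, then ultracentrifuged at […] for 8 h. The layers were separated, and fluorescence (radiance efficiency) or radioactivity was measured in each, expressed as a percentage per fraction.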

Albumin [5] = biological target: T1, Albumin; experiment: Partitioning in fresh unfrozen human plasma with intralipid, albumin binding; assay type: in vitro ADME
Procedure, shortened: as §2

MDA-MB-231 breast cancer [6] = experiment: Tumor uptake kinetics in tumor-bearing flank xenografts; assay type: in vivo; conditions: MDA-MB-231 flank xenografts, IVIS fluorescence imaging, three mice
[7] = athymic nude, mouse, whole blood, intravenous
[8] = nude athymic mice, tail-vein injection, normalized to starting dose
[9] = nude athymic mice, tail-vein injection

fatty acid-free human serum albumin (HSA), sequence (P02768 25-609): as above

Structure (SMILES) | Albumin (signal in band on native gel) (Albumin [3]) | albumin binding (Albumin [3]) [%] | HDL (signal in band on native gel) (HDL) | LDL (signal in band on native gel) (LDL) | AUC [4, 8] [h] | AUMC [4, 8] [hr^2] | Clearance [4, 8] [h⁻¹] | MRT (mean residence time) [4, 9] [h] | CL [4, 8] [L/h] | other results
C[N+](C)(C)CCOP(=O)([O-])OCCCCCCCCCCCCCCCCCCc1ccc(I)cc1 [NM404, 18-(p-Iodophenyl)octadecylphosphocholine] | 79.99 ± 0.22 | 79.99 | 15.42 ± 0.41 | 4.60 ± 0.28 | 43.66 | 4333.63 | 0.02 | – | – | time at which tumor uptake was seen (MDA-MB-231 breast cancer [1]): 24 h; time of peak tumor uptake (MDA-MB-231 breast cancer [1]): 72 h; binding to fatty acid-free human serum albumin [2]: 96%; logD at 48 h (Log D determination): 2.07; Clearance [4, 7]: 0.333 mL/min; MRT [4, 7]: 99.2 h
C[N+](C)(C)CCOP(=O)([O-])OCCCCCCCCCCCCCCCCCCc1ccc(C2=C3C=CC=[N+]3[B-](F)(F)n3cccc32)cc1 [compound 1501, 18-[p-(4,4-difluoro-4-bora-3a,4a-diaza-s-indacene-8-yl)-phenyl]-octadecyl phosphocholine] | 82.64 ± 1.62 | 82.64 | 10.25 ± 1.25 | 7.11 ± 0.41 | 159.64 | 37686.99 | 0.01 | 236.07 | 0.01 | lipoprotein percentage of fluorescence intensity (lipoprotein fraction; 20% v/v intralipid): 14.40%; lipoprotein percentage of fluorescence intensity (lipoprotein fraction; no intralipid): 7.33%; albumin-binding percentage (Albumin [5]; 20% intralipid): 79.32%; albumin-binding percentage (Albumin [5]; no intralipid): 85.93%
CN1/C(=C/C=C2\CCCC(/C=C/C3=[N+](C)c4ccccc4C3(C)C)=C2c2ccc(CCCCCCCCCCCCCCCCCCOP(=O)(O)OCC[N+](C)(C)C)cc2)C(C)(C)c2ccccc21 [compound 1502, 1,3,3-trimethyl-2-[(E)-2-[(3E)-3-(2-[(2E)-1,3,3-trimethyl-2,3-dihydro-1H-indol-2-ylidene]ethylidene}−2-[4-(18-([2-(trimethylazaniumyl)ethylhosphonato]oxy)octadecyl)phenyl]cyclohex-1-en-1-yl]ethenyl]-3H-indol-1-ium] | 69.88 ± 3.32 | 69.88 | 20.90 ± 2.57 | 9.21 ± 0.86 | 13.16 | 446.66 | 0.08 | 33.95 | 0.08 | time at which uptake into the cancer was first seen (MDA-MB-231 breast cancer [6]): 4.5 h; time of peak tumor uptake (MDA-MB-231 breast cancer [6]): 24 h
